pIC50, pKi: −log10 of the molar value.
Legend:
Acetylcholinesterase [1] = molecular target: T1, Acetylcholinesterase (Homo sapiens, UniProt P22303); test: Inhibition of human erythrocyte AChE assessed as acetylthiocholine iodide hydrolysis after 10 mins preincubation by spectrophotometry
Method in brief: (§1)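 Human erythrocyte AChE (0.25 U/mL) with sample in 100 mM sodium phosphate pH 8.0, 10 min room temperature preincubation; started with DTNB (3.3 mM) and acetylthiocholine iodide (1 mM). Thiolate formation read at 412 nm, triplicate. IC50 as concentration for 50% inhibition; mode by Lineweaver–Burk plots over rising substrate and inhibitor, Ki by Dixon plot.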

Butyrylcholinesterase [2] = molecular target: T2, Butyrylcholinesterase (Equus caballus, UniProt Q9N1N9); test: Inhibition of equine BChE assessed as butyrylthiocholine iodide hydrolysis after 10 mins preincubation by spectrophotometry
Method in brief: (§2)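 Equine serum BChE (0.05 U/mL) mixed with sample in 100 mM sodium phosphate pH 8.0, held 10 min at room temperature; started with DTNB (3.3 mM) and butyrylthiocholine iodide (1 mM). 5-Thio-2-nitrobenzoate read at 412 nm, triplicate. IC50 as concentration giving 50% inhibition; kinetics by Lineweaver–Burk plots at rising substrate and inhibitor levels, Ki from Dixon plot.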

Acetylcholinesterase [3] = molecular target: T1, Acetylcholinesterase; test: Mixed type inhibition of human erythrocyte AChE using acetylthiocholine iodide as substrate by Lineweaver-Burk double-reciprocal-plot and dixon plot analysis; method in brief: as §1
Butyrylcholinesterase [4] = molecular target: T2, Butyrylcholinesterase; test: Mixed type inhibition of equine BChE using butyrylthiocholine iodide as substrate by Lineweaver-Burk double-reciprocal-plot and dixon plot analysis; method in brief: as §2
Acetylcholinesterase [5] = molecular target: T1, Acetylcholinesterase; test: Reversible inhibition of human erythrocyte AChE using assessed as acetylthiocholine iodide hydrolysis by spectrophotometry; conditions: TDE = time-dependent effect
Method in brief: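 hAChE (0.25 U/mL) with 1 mM acetylthiocholine in 100 mM sodium phosphate pH 8.0 at 37 °C, read continuously by spectrophotometer for 300 s. Reversibility from initial velocity versus enzyme amount at several inhibitor levels. Enzyme preincubated with inhibitor 0–60 min in 10 min steps; residual velocity (v/v0) followed; progress curves at one inhibitor level fitted by nonlinear regression.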

Acetylcholinesterase [6] = molecular target: T1, Acetylcholinesterase; test: Binding affinity to human erythrocyte AChE assessed as fluorescence quenching by microplate reader
Method in brief: (§3)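 hAChE at 5 U/mL in 100 mM sodium phosphate pH 8.0 titrated with successive inhibitor additions. Excitation 276 nm, emission 300–400 nm, slits 2.0 nm, at 18 and 37 °C; triplicate means. Affinity constant KA and n from log[(F0−F)/F] = logKA + n log[Q] for static quenching.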

Acetylcholinesterase [7] = molecular target: T1, Acetylcholinesterase; test: Binding affinity to human erythrocyte AChE; method in brief: as §3
Acetylcholinesterase [8] = molecular target: T1, Acetylcholinesterase; test: Ratio of eriodictyol IC50 to compound IC50 for human erythrocyte AChE

T1 sequence (P22303 whole entry): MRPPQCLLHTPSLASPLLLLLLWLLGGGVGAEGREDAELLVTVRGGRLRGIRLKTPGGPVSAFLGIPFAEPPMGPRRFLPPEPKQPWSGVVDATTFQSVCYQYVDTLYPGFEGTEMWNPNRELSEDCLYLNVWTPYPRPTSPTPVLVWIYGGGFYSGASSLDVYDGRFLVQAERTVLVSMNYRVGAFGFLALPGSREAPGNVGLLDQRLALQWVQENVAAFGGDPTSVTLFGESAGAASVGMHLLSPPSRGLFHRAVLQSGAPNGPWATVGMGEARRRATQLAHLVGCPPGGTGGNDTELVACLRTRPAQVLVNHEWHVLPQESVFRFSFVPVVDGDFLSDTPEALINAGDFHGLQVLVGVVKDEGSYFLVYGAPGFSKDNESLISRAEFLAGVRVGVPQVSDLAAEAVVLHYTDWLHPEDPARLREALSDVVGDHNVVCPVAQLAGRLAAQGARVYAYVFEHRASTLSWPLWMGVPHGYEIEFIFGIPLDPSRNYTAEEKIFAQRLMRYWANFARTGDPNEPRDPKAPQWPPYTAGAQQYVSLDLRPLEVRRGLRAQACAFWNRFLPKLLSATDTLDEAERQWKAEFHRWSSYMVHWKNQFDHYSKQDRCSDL
T2 sequence (Q9N1N9 whole entry): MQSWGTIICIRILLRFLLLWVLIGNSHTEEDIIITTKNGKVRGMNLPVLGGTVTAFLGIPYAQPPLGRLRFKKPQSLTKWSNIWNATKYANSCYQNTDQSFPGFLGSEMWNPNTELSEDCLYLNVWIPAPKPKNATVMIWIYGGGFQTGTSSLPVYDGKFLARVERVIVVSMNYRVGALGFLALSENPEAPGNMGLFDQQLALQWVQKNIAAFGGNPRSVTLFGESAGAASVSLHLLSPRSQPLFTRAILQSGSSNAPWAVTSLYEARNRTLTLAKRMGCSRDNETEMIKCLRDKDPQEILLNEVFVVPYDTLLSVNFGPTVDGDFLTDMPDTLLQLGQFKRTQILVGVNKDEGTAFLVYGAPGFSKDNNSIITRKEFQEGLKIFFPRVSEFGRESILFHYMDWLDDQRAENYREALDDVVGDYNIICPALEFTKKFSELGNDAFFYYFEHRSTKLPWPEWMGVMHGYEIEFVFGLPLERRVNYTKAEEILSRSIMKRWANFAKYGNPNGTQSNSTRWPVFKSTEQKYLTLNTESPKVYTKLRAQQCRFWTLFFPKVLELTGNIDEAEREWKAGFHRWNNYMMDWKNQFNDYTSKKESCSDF

SMILES	pIC50 (Acetylcholinesterase [1])	inhibition (Acetylcholinesterase [1])	pIC50 (Butyrylcholinesterase [2])	pKi (Acetylcholinesterase [3])	pKi (Butyrylcholinesterase [4])	inhibition (Acetylcholinesterase [5])	KSV (Acetylcholinesterase [6])	Ka (Acetylcholinesterase [7])	Ratio IC50 (Acetylcholinesterase [8])
CC(C)=CCC/C(C)=C/Cc1c(O)cc2c(c1O)C(=O)C[C@@H](c1ccc(O)cc1)O2 [BONANNIONE A]	4.04	Dose-dependent effect	4.69	3.92	4.65	tde			
COc1cc([C@@H]2CC(=O)c3c(cc(O)c(C/C=C(\C)CCC=C(C)C)c3O)O2)ccc1O	3.96	Dose-dependent effect	4.61	3.83	4.63	tde			
COc1ccc([C@@H]2CC(=O)c3c(cc(O)c(C/C=C(\C)CCC=C(C)C)c3O)O2)cc1O	4.03	Dose-dependent effect	4.59	4.02	4.63	tde	0.0103 ×10⁵ L/M	0.924 ×10³ L/M	
COc1cc(C2CC(=O)c3c(cc(O)c(C/C=C(\C)CCC=C(C)C)c3O)O2)cc(OC)c1O (configuration not stated)	3.50		4.10		4.12				
COc1ccc([C@H]2Oc3cc(O)c(C/C=C(\C)CCC=C(C)C)c(O)c3C(=O)[C@@H]2O)cc1O	4.50	Dose-dependent effect	4.90	4.46	4.73	tde	0.0285 ×10⁵ L/M	2.7 ×10³ L/M	
COc1c(O)cc(C2CC(=O)c3c(cc(O)c(C/C=C(\C)CCC=C(C)C)c3O)O2)cc1O (configuration not stated)	4.64	Dose-dependent effect	5.19	4.52	5.12	tde			
COc1ccc([C@@H]2CC(=O)c3c(O)cc(O)cc3O2)cc1O [HESPERETIN]	2.61		2.75						
CC(C)=CCC/C(C)=C/Cc1c(O)cc2c(c1O)C(=O)C[C@@H](c1ccc(O)c(O)c1)O2 [NYMPHAEOL A]	5.14	Dose-dependent effect	5.85	5.08	5.92	tde	0.0577 ×10⁵ L/M	5.49 ×10³ L/M	200
COc1c(O)cc(C2Oc3cc(O)c(C/C=C(\C)CCC=C(C)C)c(O)c3C(=O)[C@@H]2O)cc1O (some centres not stated)	4.81	Dose-dependent effect	5.42	4.77	5.35	tde	0.0369 ×10⁵ L/M	4.54 ×10³ L/M	
CNC(=O)Oc1ccc2c(c1)[C@]1(C)CCN(C)[C@@H]1N2C [PHYSOSTIGMINE]			5.43						
O=C1C[C@@H](c2ccc(O)c(O)c2)Oc2cc(O)cc(O)c21 [ERIODICTYOL]	2.78		2.95						
COc1cc([C@H]2Oc3cc(O)c(C/C=C(\C)CCC=C(C)C)c(O)c3C(=O)[C@@H]2O)ccc1O	4.31	Dose-dependent effect	4.95	4.17	4.74	tde			
O=C1C[C@@H](c2ccc(O)cc2)Oc2cc(O)cc(O)c21 [NARINGENIN]	2.69		2.83						

From ChEMBL document CHEMBL2010757, “Cholinestrase inhibitory effects of geranylated flavonoids from Paulownia tomentosa fruits” (Bioorg Med Chem, 2012)
